HSF-1 act = increases HSF-1 driven luciferase reporter signal; NIH3T3-HGL HSF-1 luciferase reporter, MG132, 8 h; 100% = twice DMSO control signal; activation, % at 9 µM; 1.7% of 300,000 active; AID 504408;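 active = mean replicate activation of at least 50% with a set share of replicates each reaching 50%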;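 note: 0% = median of the neutral control wells and 100% = twice that signal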
PHOSPHO1 inh = inhibitors of human PHOSPHO1 phosphatase; Q8TCT1; recombinant PHOSPHO1, absorbance phosphatase assay; inhibition, % at 13.3 µM; 1.1% of 290,000 active; in the data active = inhibition above about 60%
Target sequence (Q8TCT1 whole entry, looked up): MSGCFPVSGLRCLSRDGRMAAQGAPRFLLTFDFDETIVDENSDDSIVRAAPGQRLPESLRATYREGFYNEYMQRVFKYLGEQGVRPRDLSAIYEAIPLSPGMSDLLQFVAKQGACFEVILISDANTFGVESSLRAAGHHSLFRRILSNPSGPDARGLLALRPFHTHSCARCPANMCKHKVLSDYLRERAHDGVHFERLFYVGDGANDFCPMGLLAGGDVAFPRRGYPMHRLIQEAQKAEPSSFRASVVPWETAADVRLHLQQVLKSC
HSF1 inh = HSF1 inhibition. NIH3T3-HGL HSE-luciferase, MG132-induced, luminescence 8 h; active compounds read low. activity change, negative = inhibition, % at 7.5 µM (by protocol). 0.77% of 300,000 active. AID 2098;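 active = more than half of replicate wells show activity change below -50%, luminescence cut by over half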;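 note: luciferase reports HSF-1 transcriptional activity via heat shock element; 0% = median of DMSO wells and -100% = zero luminescence signal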
AI-2 QS modul = modulators of Vibrio harveyi AI-2 quorum sensing system; activity change, % at 7.5 µM; AID 2094; 0.4% of 300,000 active; Vibrio harveyi JMH597 AI-2 luminescence/OD600 ratio, 9 h; active compounds read low; strain lacks LuxN and CqsS sensors; 0 = neutral-control median; in the data active = activity change below about -75%, passing the limit was not always enough;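 note: luminescence divided by OD600 gain over 9 h not by final OD600 alone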
HCV core dimer = HCV core protein dimerization inhibition | TR-FRET GST/Flag-core106 dimerization, 1536-well | inhibition, % at 5 µM | 0.33% of 300,000 active;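 active = inhibition above the mean of all tested compounds plus 3 SD, set per screening campaign, cut at about 45% in these data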
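Assay system: Tagged HCV core106 pair (GST and Flag) | Buffer or medium: KF-containing HEPES buffer, pH 7.45, DTT, CHAPS, BSA | Also added: Eu donor and XL665 acceptor anti-tag antibodies | Dosing: One concentration, 5 µM, in 0.5% DMSO | Timing: 4 h at 22.5 °C | Technique: TR-FRET 671 and 617 nm emission | Repeats: Singlicate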
ALR inh = inhibitors of human sulfhydryl oxidase ALR; P55789; purified ALR, DTT oxidation, H2O2 HRP-luminol luminescence; inhibition, % (concentration not given with the values); 3.8% of 290,000 active;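 active = mean replicate inhibition above about 79%, with every replicate also reaching it, limit read from the data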
Target sequence (P55789 whole entry, looked up): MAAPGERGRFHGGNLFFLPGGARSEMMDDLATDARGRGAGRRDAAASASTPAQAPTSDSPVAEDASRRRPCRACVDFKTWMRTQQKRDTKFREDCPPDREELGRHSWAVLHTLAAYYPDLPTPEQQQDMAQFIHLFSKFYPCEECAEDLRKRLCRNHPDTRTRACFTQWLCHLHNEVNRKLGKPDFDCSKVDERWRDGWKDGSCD
* hit, by the source's call. Rows were chosen to be rich in hits. Some 6.8% of all compounds tested hit in one or more screens of this group.

What do the screens show for `CN(C)CCNC(C(=O)Nc1cccc(C(F)(F)F)c1)c1ccccc1` (stereo not given)?
HSF-1 act: -0.3; PHOSPHO1 inh: 21.3; HSF1 inh: -1.0; AI-2 QS modul: -4.3; HCV core dimer: -5.1; ALR inh: -9.1

What do the screens show for `CCOC(=O)N1CCN(c2c(F)cc3[nH]c(=S)[nH]c3c2Br)CC1`?
HSF-1 act: -3.3; PHOSPHO1 inh: 71.4*; HSF1 inh: -1.9; AI-2 QS modul: -22.7; HCV core dimer: -0.2; ALR inh: 40.3

What do the screens show for `Cc1ccc(S(=O)(=O)N2CCOCC2)cc1NC(=O)COC(=O)c1cccnc1Cl`?
HSF-1 act: 53.6*; PHOSPHO1 inh: 24.4; HSF1 inh: 6.4; AI-2 QS modul: -0.4; HCV core dimer: 2.2

Results for O=[N+]([O-])c1ccc(Sc2n[nH]c(-c3ccccc3)n2)nc1 ?
HSF-1 act: 14.9; PHOSPHO1 inh: 83.7*; HSF1 inh: 8.9; AI-2 QS modul: 28.2; HCV core dimer: -14.7; ALR inh: -3.9

Results for COc1ccc(CN2CCNC(=O)C2CC(=O)O)cc1OC (stereo not given) ?
HSF-1 act: 5.0; PHOSPHO1 inh: 0.1; HSF1 inh: -2.6; AI-2 QS modul: 6.3; HCV core dimer: -2.7; ALR inh: -1.9

Results for COc1cccc(OC)c1C(=O)OCC(=O)Nc1ccc(OC(F)(F)F)cc1 ?
HSF-1 act: 4.3; PHOSPHO1 inh: 16.4; HSF1 inh: 1.3; AI-2 QS modul: 9.0; HCV core dimer: 0.7; ALR inh: -6.2

What do the screens show for `COc1ccc(/C=C/C(=O)c2ccc([N+](=O)[O-])o2)cc1OC`?
HSF-1 act: inconclusive; HSF1 inh: 39.1; AI-2 QS modul: 52.1; HCV core dimer: 9.3; ALR inh: 64.4

What do the screens show for `Cc1cc(N2C(=O)C=CC2=O)c([N+](=O)[O-])cc1C`?
HSF-1 act: 1.8; PHOSPHO1 inh: -2.0; HSF1 inh: -2.7; AI-2 QS modul: inconclusive; HCV core dimer: 47.9*; ALR inh: 20.5

What do the screens show for `CCc1ccc(C(=O)COC(=O)CNC(=O)c2cccs2)cc1`?
HSF-1 act: -89.0; PHOSPHO1 inh: 7.1; HSF1 inh: -86.3*; AI-2 QS modul: 36.6; HCV core dimer: -1.3; ALR inh: -8.9

Results for Cc1cccc(N2CCN(C(=O)NC3CCCCC3)CC2C)c1 (stereo not given) ?
HSF-1 act: 4.5; PHOSPHO1 inh: 13.7; HSF1 inh: -3.9; AI-2 QS modul: 13.1; ALR inh: 88.2*

Results for COc1ccc(-c2nnc(Nc3nc4c(OC)cccc4s3)o2)c(OC)c1 ?
HSF-1 act: 60.2*; PHOSPHO1 inh: -18.3; HSF1 inh: 46.1; AI-2 QS modul: 9.6; HCV core dimer: 5.3; ALR inh: 4.5

What do the screens show for `C=CCN1C2CCCC1CC(NC(=O)Nc1cc(C)cc(C)c1)C2` (stereo not given)?
HSF-1 act: -7.6; PHOSPHO1 inh: 41.2; HSF1 inh: -10.1; AI-2 QS modul: -0.4; HCV core dimer: 0.9; ALR inh: 5.8

How did CC1=CC2=NC(=O)/C(=C\c3cc(C)n(-c4ccccc4F)c3C)C(=N)N2O1 do in these assays?
HSF-1 act: -39.5; PHOSPHO1 inh: 1.7; HSF1 inh: -24.7; AI-2 QS modul: 23.5; HCV core dimer: 5.0; ALR inh: -5.3

How did Nc1nc2n[nH]nc2c(=O)[nH]1 do in these assays?
HSF-1 act: -5.1; HSF1 inh: -0.6; AI-2 QS modul: -95.0*; HCV core dimer: 1.0; ALR inh: -44.2

What do the screens show for `O=C(Nc1ccc2c(c1)OCO2)C1CCN(S(=O)(=O)c2cccc3cccnc23)CC1`?
HSF-1 act: 6.8; PHOSPHO1 inh: 36.0; HSF1 inh: 4.5; AI-2 QS modul: 2.5; HCV core dimer: 3.0

How did O=C(NC1CCCCC1)c1ccc(S(=O)(=O)c2ccccc2)cc1 do in these assays?
HSF-1 act: -3.3; PHOSPHO1 inh: 30.4; HSF1 inh: 5.8; AI-2 QS modul: 25.9; HCV core dimer: 1.2; ALR inh: 2.6

What do the screens show for `CC1CCN(CC(=O)Nc2ccc(S(=O)(=O)N3CCC(C)CC3)cc2)CC1`?
HSF-1 act: 25.7; PHOSPHO1 inh: 46.0; HSF1 inh: -3.6; AI-2 QS modul: 16.8; HCV core dimer: 2.1

Results for N#CC1=C2SCN(c3ccccc3)CN2C(=O)CC1c1c(Cl)cccc1Cl (stereo not given) ?
HSF-1 act: -14.1; PHOSPHO1 inh: 91.5*; HSF1 inh: 3.6; AI-2 QS modul: 13.1; HCV core dimer: 11.5; ALR inh: -4.5

Results for CCOC(=O)c1cc(CC)sc1/N=C/C1=C(O)CCCC1=O ?
HSF-1 act: -67.0; PHOSPHO1 inh: -3.9; HSF1 inh: -54.1*; AI-2 QS modul: 83.0; HCV core dimer: -12.8; ALR inh: 8.0

How did CC(/C=N/NC(=O)c1cc(-c2ccc(Cl)cc2)nc2ccccc12)=C\c1ccco1 do in these assays?
HSF-1 act: -6.4; PHOSPHO1 inh: 12.8; HSF1 inh: -10.0; AI-2 QS modul: 22.5; HCV core dimer: 87.7*; ALR inh: -5.0

How did O=C(CCc1nnc(CCCCc2ccccc2)o1)NCCN1CCCCC1=O do in these assays?
HSF-1 act: 57.9*; PHOSPHO1 inh: 60.1*; HSF1 inh: 13.9; AI-2 QS modul: 28.2; HCV core dimer: -4.7; ALR inh: -17.7

How did COc1ccc(CCNC(=O)Oc2ccccc2)cc1OC do in these assays?
HSF-1 act: -0.3; PHOSPHO1 inh: 15.9; HSF1 inh: -2.3; AI-2 QS modul: 25.6; HCV core dimer: -0.6; ALR inh: -5.0

Results for CN(C)c1ccc(/C=C(\NC(=O)c2ccccc2)C(=O)NCCCN2CCOCC2)cc1 ?
HSF-1 act: -9.2; PHOSPHO1 inh: 23.3; HSF1 inh: -11.7; AI-2 QS modul: 15.4; HCV core dimer: -2.4; ALR inh: 98.4*

How did O=S(=O)(c1ccc(Oc2ccc(S(=O)(=O)N3CCOCC3)cc2)cc1)N1CCOCC1 do in these assays?
HSF-1 act: -1.9; PHOSPHO1 inh: -15.9; HSF1 inh: -5.9; AI-2 QS modul: 23.1; HCV core dimer: -3.0; ALR inh: -26.4

How did O=c1[nH]cc(O)c(=O)[nH]1 do in these assays?
HSF-1 act: 8.8; PHOSPHO1 inh: 15.9; HSF1 inh: 5.4; AI-2 QS modul: 2.3; HCV core dimer: -0.3; ALR inh: 4.6

Results for COc1ccccc1N1CCN(C(=O)C(CC(C)C)NC(=O)C2CCCCC2)CC1 (stereo not given) ?
HSF-1 act: 55.2*; PHOSPHO1 inh: 15.1; HSF1 inh: 18.1; AI-2 QS modul: 13.2; HCV core dimer: 12.0; ALR inh: 11.0

How did Cc1ccc(Nc2cc(C)nn2-c2nc(C)cc(=O)[nH]2)cc1 do in these assays?
HSF-1 act: -7.6; PHOSPHO1 inh: 28.4; HSF1 inh: -7.6; AI-2 QS modul: -159.6*; HCV core dimer: -4.5; ALR inh: 91.8*

How did Nn1c(Nc2ccccc2)nc2sc3c(c2c1=O)CCCC3 do in these assays?
HSF-1 act: -6.8; PHOSPHO1 inh: 14.8; HSF1 inh: 3.4; AI-2 QS modul: 25.1; HCV core dimer: 1.6; ALR inh: 81.5*

High-throughput results deposited in PubChem by several laboratories.
